This is a sample that favours compounds with a hit; in the whole collection about 1.7% have one here.
CHO-K1 Ca antag – nonselective inhibitor or artifact in parental CHO-K1 cells; ATP-induced calcium, Fluo-8 fluorescence; 360,000 compounds, 0.6% hits; inhibition, % at 3 µM;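 active means inhibition above a per-plate cutoff, the plate's mean sample inhibition plus 3 SD, cut at about 24% in these data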;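 further: 0% = DMSO plus EC80 ATP and 100% = DMSO alone without ATP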
CHO-K1 Ca PAM – nonselective calcium activators in parental CHO-K1 cells, primary screen, counter-screen for M1 PAM project, cell-based, Fluo-8 calcium fluorescence, full deck, 1536-well | 360,000 compounds, 0.02% hits | ATP EC20; 0% at ATP EC20, 100% at ATP max | activation, % at 3 µM;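 active means activation above the run cutoff, the mean activation of all test compounds plus 3 SD, cut at about 40% in these data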;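 further: peak over basal fluorescence ratio in a 140 s read after ATP addition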
M5 antag – human M5 muscarinic receptor antagonists, primary screen, CHO cells, Fluo-8 calcium fluorescence. CHO-hM5 cells, ACh EC80. inhibition, % at 3 µM. 360,000 compounds, 0.59% hits. AID 624040, 2012;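 active means inhibition above a per-plate cutoff, the mean of that plate's test compounds plus 3 SD, cut at about 27% in these data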;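 further: 0% = acetylcholine EC80 with DMSO and 100% = DMSO without agonist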
Target sequence (P08912 whole entry, looked up): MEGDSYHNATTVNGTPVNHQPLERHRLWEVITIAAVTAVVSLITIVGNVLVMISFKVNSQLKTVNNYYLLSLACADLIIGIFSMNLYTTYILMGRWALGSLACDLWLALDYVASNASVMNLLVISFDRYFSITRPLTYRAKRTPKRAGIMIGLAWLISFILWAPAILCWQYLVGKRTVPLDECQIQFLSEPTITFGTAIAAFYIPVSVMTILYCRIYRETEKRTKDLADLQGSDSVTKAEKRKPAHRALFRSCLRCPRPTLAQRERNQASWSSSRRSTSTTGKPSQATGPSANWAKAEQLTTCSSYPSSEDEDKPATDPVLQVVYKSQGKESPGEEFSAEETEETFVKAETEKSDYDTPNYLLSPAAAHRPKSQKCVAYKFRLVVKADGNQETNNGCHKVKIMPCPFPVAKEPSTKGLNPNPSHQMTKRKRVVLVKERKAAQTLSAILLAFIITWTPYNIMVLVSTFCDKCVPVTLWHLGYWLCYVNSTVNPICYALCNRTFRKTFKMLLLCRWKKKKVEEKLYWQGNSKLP
M5 ag – human M5 muscarinic receptor agonists, primary screen, CHO-K1 cells, Fluo-8 calcium fluorescence; 360,000 compounds, 0.19% hits; Muscarinic acetylcholine receptor M5 (Homo sapiens), P08912; activation, % at 3 µM; CHO-K1 hM5 cells; 0% DMSO wells, 100% maximal acetylcholine response;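 active means activation above the run's mean over test compounds plus 3 SD, cut at about 23% in these data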;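 further: signal is peak over basal fluorescence ratio across the kinetic read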
CHO-K1 Ca ag – counter-screen for M1 agonists: effect in parental CHO-K1 cells. Fluo-8 calcium fluorescence; scaled to maximal ATP response, vehicle zero. 360,000 compounds, 0.48% hits. activation, % at 3 µM; in the data active means activation above about 15%;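 further: untransfected CHO-K1 host cells lacking M1 receptor as counterscreen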
CHRM5 PAM – human M5 muscarinic receptor positive allosteric modulators, primary screen, CHO-K1 cells, Fluo-8 calcium fluorescence; Muscarinic acetylcholine receptor M5 (Homo sapiens), P08912; CHO-K1 hM5, ACh EC20 PAM; 0% = ACh EC20, 100% = ACh EC100; activation, % at 3 µM; 360,000 compounds, 0.3% hits; AID 624038, 2012;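 active means activation above the run cutoff, the mean activation of all test compounds plus 3 SD, cut at about 18% in these data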
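Measured by: Fluo-8 calcium fluorescence; material: human M5 receptor in CHO-K1 cells; schedule: Post-acetylcholine fluorescence recording 140 s; benchmarks: low control EC20 acetylcholine (0%), high control EC100 acetylcholine (100%); read-out: Max/basal fluorescence ratio as % of EC20–EC100 ACh window; compound: single dose, 3 µM nominal final test concentration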
Starred values were filed as active, the others as inactive; . = no result given.

SMILES	CHO-K1 Ca antag	CHO-K1 Ca PAM	M5 antag	M5 ag	CHO-K1 Ca ag	CHRM5 PAM
O=C(CSc1nnc(CNC(=O)c2ccccc2F)o1)NC1CCCCC1	-3	-9	13	-2	0	-3
CCOC(=O)N1CCN(CCC(=O)Nc2cc(C)ccc2C)CC1	-10	-1	2	1	1	3
Cc1sc2nc(CN(Cc3cccs3)C(=O)NC3CCCCC3)[nH]c(=O)c2c1C	-14	13	-3	-1	0	29*
CCCCn1c(N)c(N(CC)C(=O)c2ccc(Cl)c(Cl)c2)c(=O)[nH]c1=O	-11	-21	28*	-3	1	-8
CNC(=O)CSc1nnc(-c2cccnc2)n1CCc1ccccc1	-12	23	1	1	1	2
CCOc1ccc(Nc2cc(Nc3ccccc3OCC)nc(C=C(C#N)C#N)n2)cc1	-3	4	0	-1	16*	6
CC(=O)NCC(=O)N(c1ccccc1)C1(C(=O)NC2CCCCC2)CCCCC1	-5	-3	-4	-3	0	20*
CSc1ncccc1C(=O)OCc1c(F)cccc1Cl	-14	26	4	-5	2	-1
Cc1ccc(S(=O)(=O)N(C)C)cc1NC(=O)C(C)N(C)Cc1sccc1C (stereo unspecified)	3	-15	30*	-3	9	-11
CCCCCc1c(-c2ccccc2OC)ncn1CCc1ccccc1OC	11	7	32*	4	11	-23
CCOc1cc2c3c(c1)C(C)=CC(C)(C)N3C(=O)C2=O	-10	10	12	56*	-1	-26
CCOC(=O)C1=C(CC)Nc2ccccc2N/C1=N\S(=O)(=O)c1cc(Br)ccc1Br	33*	-16	65*	2	15	-16
Cc1cc(OCC(=O)Nc2ccc(S(=O)(=O)N3CCN(C)CC3)cc2)ccc1Br	5	-2	14	0	18*	-11
CC1CCN(CC(O)COc2cccc(F)c2)CC1 (stereo unspecified)	-7	8	-2	-2	0	-3
O=C(Nc1ccc(CN2CCOCC2)cc1)c1ccco1	-12	17	10	2	0	1
O=C(c1ccc(S(=O)(=O)Nc2cccc(C(F)(F)F)c2)cc1)N1CCOCC1	-5	20	16	4	7	-5
COc1ccc(Cl)cc1NC(=O)NC(C)c1ccncc1 (stereo unspecified)	29*	-7	-12	0	0	8
CC(=O)OCc1ccc(C2=CC(=O)CC(C)(C)C2=O)cc1	24*	-13	9	0	0	-1
O=C(NCc1cn2ccsc2n1)c1c(F)cccc1Cl	-1	7	-2	2	0	0
O=C1[C@@H]2CSCN2C(=O)CN1Cc1ccccc1F	-13	-5	0	-2	0	0
O=C(CCN1C(=O)/C(=C/c2ccccc2F)SC1=S)NCCc1ccc(O)cc1	10	12	1	8	16*	-6
CN(C)CCCN1c2ccccc2Sc2ccc(C(F)(F)F)cc21	.	.	98*	1	.	-18
Cc1ccc(OCc2cn3cccnc3n2)cc1	67*	-4	0	1	95*	2
CC(C)N(CC#CC(O)(c1ccccc1)c1ccccc1)CCO	-10	22	42*	-10	1	-19
COc1cc(CSc2nnnn2-c2ccc(C)cc2)cc(OC)c1OC	21	4	31*	2	11	-19
SMILES	CHO-K1 Ca antag	CHO-K1 Ca PAM	M5 antag	M5 ag	CHO-K1 Ca ag	CHRM5 PAM
COc1ccc(CNC(=O)c2cccc3c(-c4cccnc4)coc23)cc1OC	28*	-8	35*	9	15*	-18
CCN(CC)CC#CCC(O)(c1ccccc1)c1ccccc1	-9	5	29*	-16	1	-35
CCOC(=O)Nc1cccc(OCC(=O)Nc2ccccc2OCC)c1	24*	-6	10	-4	1	-8
O=C(NC1CCCC1)C1CC(=O)N(c2ccccc2)C1 (stereo unspecified)	-21	-6	2	0	1	3
CCc1nn2c(=O)c(S(=O)(=O)Nc3ccc(Cl)cc3)c(C)nc2s1	-11	18	4	-4	2	-8
CCC(C)c1ccc(OCc2ccc(C(=O)OC)o2)cc1 (stereo unspecified)	-7	17	4	3	1	-3
CC(C)Cn1c(N)c(C(=O)COC(=O)/C=C/c2cccs2)c(=O)n(C)c1=O	1	-5	16	8	13	-14
Cc1ccc(NC(=O)CNc2cccc(S(=O)(=O)N3CCCCC3)c2)cc1F	21	-15	7	4	12	-3
O=C(O)C(Cc1c[nH]c2ccccc12)N1Cc2ccccc2C1=O (stereo unspecified)	14	0	-13	0	0	0
O=c1ccc2ccccc2n1Cc1cccc(F)c1	-8	9	-6	0	1	-1
O=C(O)CCCN1C(=O)NC2NC(=O)NC21 (stereo unspecified)	34*	-7	-3	3	0	2
COc1ccc(NC(=O)Nc2cccc(C(F)(F)F)c2)cn1	26*	-4	25	5	9	-15
CON(C)C(=O)CC(CN(Cc1ccccc1)C(=O)OC(C)(C)C)c1ccc(Cl)cc1 (stereo unspecified)	-16	18	-8	-4	1	-4
Cc1ccc2[nH]c3c(N4CCc5ccccc5C4)ncnc3c2c1	35*	-4	27	4	10	-23
O=C(NCCS(=O)(=O)N1CCN(c2ccc(F)cc2)CC1)C1CC(=O)N(c2ccccc2)C1 (stereo unspecified)	-13	14	-10	-2	0	7
Cc1ccc(-c2nn3cnnc3c3ccccc23)cc1C	24*	-4	3	9	0	0
CC1CCCN(CC(=O)NNC(=O)COc2ccc(Br)cc2)C1 (stereo unspecified)	-3	-11	5	0	0	0

Bioassay records: PubChem BioAssay, The Scripps Research Institute Molecular Screening Center
